# Source: PubChem (several laboratories)
# Many of the other results were omitted from the sample, so hits are more common in it than they were.
# CHOP UPR activ – apoptotic UPR (CHOP) activation; CHO-CHOP luciferase reporter, luminescence; percent of tunicamycin response over DMSO baseline; activation, % at 10 µM; actives 0.34% (n = 330,000);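 active = at 10 µM dose, activation of 40% or more, normalized to positive control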;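 also: 100% = tunicamycin at 10 µg/mL and 0% = DMSO alone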
#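 Test system: CHO CHOP reporter cells. Input: 500 CHO-CHOP cells per well. Medium: F12 with 10% FBS. Technique: luciferase luminescence. Measure: percent activation relative to tunicamycin control. Dosing: 10 µM compound, 0.5% DMSO. Timing: 16-18 h cell attachment, then 6 h compound exposure, 37 °C.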
# Dynein cargo inh – dynein cargo transport inhibition; 3617.4 mouse cells, GR-EGFP nuclear translocation imaging; test concentration mostly 20 µM; stimulated with dexamethasone, 1 µM; hits give low values; z-score, hits read low; actives 0.47% (n = 220,000); AID 1381;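 active = plate z-score of nuclear minus cytoplasmic receptor signal below a set negative limit, without overly bright fluorescence or cell loss, cut at about -3.5 in these data, passing the limit was not always enough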;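 also: z-score of nuclear minus cytoplasmic ring GR-EGFP intensity difference per well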
#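 Also added – dexamethasone, 1.0 µM final · Buffer or medium – tet-free, stripped-serum medium · Schedule – induction 48 h, compound 1 h, agonist 30 min · Detection – formaldehyde fixation, Hoechst nuclear stain, 10x automated fluorescence imaging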
# CHOP inh – inhibitors of CHOP induction in ER stress response; actives 3.8% (n = 220,000); AID 2732; CHO-K1 CHOP-promoter luciferase, tunicamycin-induced, 15-18 h; inhibition, % at 10 µM;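 active = compounds that reduced the stress-induced luciferase reporter signal by more than about 70% of percent inhibition, limit read from the data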;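 also: 0% = tunicamycin plus vehicle and 100% = wells without tunicamycin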
# XBP1 UPR activ – adaptive UPR (XBP1) activation | CHO-XBP1 luciferase reporter, IRE1-XBP1 UPR activation, luminescence; percent of tunicamycin response, DMSO as zero | activation, % at 20 µM | actives 0.33% (n = 330,000) | AID 463104;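 active = versus positive control, 20 µM dose yields 30% or more activation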;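 also: 100% = tunicamycin at 10 µg/mL and 0% = DMSO only wells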
#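 Material: IRE1-XBP1 luciferase reporter CHO line / Quantity: one thousand reporter cells per well / Buffer or medium: F12 with 10% serum / Compound: 20 µM single concentration, DMSO 1% / Times: 6 h treatment, 37 °C / Detection: Steady-Glo luciferase glow luminescence, 10 min after reagent addition / Benchmarks: tunicamycin high, DMSO low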
# L major viab – inhibitors of Leishmania major promastigote growth; Leishmania major promastigotes, resazurin fluorescence viability; actives 9% (n = 200,000); inhibition, % at 10 µM; AID 1063; in the data active = inhibition above about 50%;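 also: promastigotes grown with compound for 44 hours at 28 °C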
# T cruzi inh – T. cruzi replication inhibition | T. cruzi beta-gal in NIH3T3, luminescence, 90 h | inhibition, % (no concentration beside the values) | actives 1.4% (n = 300,000);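 active = mean inhibition across valid replicates above about 55%, limit read from the data; inconclusive = mean below that limit but half or more replicates reach it; inactive = mean below it, under half of replicates reach it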;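 also: signal also drops with host cell toxicity which is not excluded here; 0% = plate median of DMSO wells and 100% = zero luminescence signal; higher percent means less beta-gal luminescence so fewer parasites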
#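 System – NIH/3T3 host cells with β-galactosidase reporter T. cruzi · Doses – single 50 nL compound addition per well in DMSO · Reagent – 5000 T. cruzi trypomastigotes/well · Medium – Low-serum DMEM with 2% FBS · Timing – ≥90 h infection period, 3 h prior cell attachment · Evaluation – parasite load inhibition, % · Technique – GalScreen luminescence, 60 min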
# Starred values were filed as active, the others as inactive; ? = inconclusive; · = no result shown.
SMILES,CHOP UPR activ,Dynein cargo inh,CHOP inh,XBP1 UPR activ,L major viab,T cruzi inh
Fc1ccccc1CCNCc1cccc2ccccc12,3,-0.5,30,2,77*,9
CN(N=O)c1cc(O)ccc1O,·,·,-12,·,·,·
CSCc1nnc2n1-c1ccc(Cl)cc1C(c1ccccc1)=NC2,2,-0.22,3,-2,94*,-5
COc1ccc(C2SCC(=O)Nc3c2c(C)nn3-c2ccccc2)cc1OC (centres undefined),-3,-0.98,-12,2,62*,3
Cc1cc(C(=O)OCC(=O)Nc2ccc(F)cc2)c(C)n1C1CC1,1,·,·,2,·,·
Cc1ccc2cc(C=C(C#N)C#N)c(Cl)nc2c1,23,-1.4,60,-3,23,-3
COC(=NC1CCCC1)C(O)c1c[nH]c2ccccc12 (centres undefined),0,0.06,14,0,-7,2
CCN(CC)CCCOC(=O)C(OC)(c1ccccc1)c1ccccc1,-2,0.0091,-4,-2,100*,11
CCN(CC)c1ccc(CN(C)CCc2ccc(OC)c(OC)c2)cc1,0,-0.66,35,4,63*,61*
Cc1cc(=O)oc2cc(OCC(=O)N3CCN(Cc4ccc5c(c4)OCO5)CC3)ccc12,0,·,·,-3,·,13
CN(C)c1ccc(/C=C/C=C2/C(=O)NC(=O)N(c3ccccc3)C2=O)cc1,·,-0.27,84*,·,96*,-6
CN(C(=O)Oc1ccc(C(=O)c2ccc(Cl)cc2)cc1)c1ccccc1,-1,0.12,7,-2,56*,-3
COc1ccc2c(c[n+](C)c3c4cc5c(cc4ccc23)OCO5)c1OC,·,·,-25,·,·,·
CCN(c1ccc(C(O)(C(=O)OC)C(F)(F)F)cc1)S(=O)(=O)c1ccc(C)cc1 (centres undefined),0,-0.48,-44,-2,89*,-2
COC(=O)C1=C(c2ccc(C(C)=O)cc2)C[C@@H]2CC[C@H]1N2C(=O)NCc1ccc(F)cc1,1,·,·,0,·,·
COc1cc(NC(=O)CN2C3CCC2CC(O)(c2cccnc2)C3)cc(OC)c1 (centres undefined),-1,-0.34,19,-1,93*,2
Cc1ccc(CN2C(=O)CN=C(c3ccccc3)c3ccccc32)cc1,0,-0.46,23,-3,57*,-7
COc1c(C)cc(C(=O)C2CCCN(Cc3cnc(C)s3)C2)cc1C (centres undefined),0,-0.09,22,-1,70*,4
CN(c1ccc(OCC(=O)N2CCN(C/C=C/c3ccccc3)CC2)cc1)S(=O)(=O)c1cccs1,1,-0.3,29,-4,·,45
CCOc1cc2c(cc1OCC)-n1cccc1C(c1ccc(OC(F)F)cc1)NC2 (centres undefined),-2,·,·,0,·,24
O=C(COc1ccc(Cl)cc1)N(c1ccc(Cl)cc1)C1CN2CCC1CC2 (centres undefined),0,-0.2,0,10,·,25
O=c1c2ccccc2nc(CNCc2ccco2)n1-c1ccc(F)cc1,2,-1.6,8,0,-2,-2
CCOC(=O)C1(CCc2ccccc2)CCN(Cc2csc(C(C)=O)c2)CC1,-2,-0.58,8,-1,83*,-8
COc1ccccc1CCNC1CCC(C(C)(C)C)CC1 (centres undefined),-1,1,67,0,100*,59*
CC(C)NCC(O)c1ccc(C2CCCC2)cc1 (centres undefined),1,-0.44,28,0,92*,4
SMILES,CHOP UPR activ,Dynein cargo inh,CHOP inh,XBP1 UPR activ,L major viab,T cruzi inh
COCCCn1c(N)c(C(=O)OCCOC)c2nc3ccccc3nc21,0,-1.1,-19,3,4,-8
COc1cc(Br)cc(CN2CCN(C)CC2)c1O,0,0.24,12,-2,76*,·
O=C(c1ccccc1)c1cn(CC(=O)N2CCCc3ccccc32)c2ccccc12,-1,-0.013,33,-4,95*,29
CC1CCC(C(C)C)C(OC(=O)Cn2c(COc3ccccc3)[n+](C)c3ccccc32)C1 (centres undefined),2,-1,92*,23,·,73*
CSc1ccc(CN2CCN(C(=O)COc3cccc(C)c3)CC2)cc1,0,-0.14,12,1,87*,33
Cc1ccnc(NS(=O)(=O)c2ccc(N=Cc3c(O)n(C)c(=O)n(C)c3=O)cc2)n1,-1,-1,10,-1,-3,0
O=C(/C=C/c1ccc(Cl)cc1)NC(=S)N1C[C@H]2C[C@H](C1)c1cccc(=O)n1C2,1,·,·,2,·,-10
Cc1cc(S(=O)(=O)NCC(C)C)ccc1OCC(=O)N1CCN(Cc2ccccc2)CC1,-2,0.48,12,-2,22,11
Cc1c(C(=O)Nc2ccccc2)c2cc(O)ccc2n1Cc1ccccc1,3,·,·,-9,·,-3
CCC(C)N1C(=O)/C(=C\c2ccc(N3CCCCCC3)cc2)C(=O)NC1=S (centres undefined),23,0.18,71*,1,93*,-5
COc1ccc(CN2CCN(Cc3ccccc3F)CC2)cc1,0,·,·,-5,·,44
COC(=O)C1=C(c2cc3ccccc3s2)C[C@@H]2CC[C@H]1N2C(=O)NCCCOC(C)C,1,·,·,-3,·,40
CC(C)(C)n1cccc1/C=C1\C(=O)NC(=O)N(c2ccccc2)C1=O,1,0.46,-14,1,-4,-7
CC(=O)N1CCN(c2ccc([N+](=O)[O-])cc2C=C2C(=O)NC(=O)NC2=O)CC1,-1,0.11,-4,-1,-2,-9
CCN1CCN(c2cc(N3CCCC3)c([N+](=O)[O-])cc2F)CC1,1,-0.36,-7,0,99*,28
Clc1ccccc1NC1=NCCCS1,0,·,·,-7,·,-17
O=C(COc1ccccc1)N1CCN(C2CC3CCC2C3)CC1 (centres undefined),0,-0.69,23,1,72*,5
COc1ccc(CCNCc2ccncc2)cc1,-1,-0.57,50,1,90*,10
CCN1C(=O)/C(=C\c2ccc([N+](=O)[O-])s2)C(=O)NC1=S,·,-4.7*,-88,·,99*,·
O=C1/C(=C/c2cc3c(cc2Cl)OCO3)N2CCC1CC2,0,-1.8,31,-3,92*,3
CCOc1ccccc1CN1CCCC(C(=O)c2cc(F)ccc2F)C1 (centres undefined),0,·,·,-3,·,1
Cc1ccc(/C=C2\C(=O)NC(=O)N(CCc3ccc(F)cc3)C2=O)s1,0,0.56,-26,2,4,-16
CN(C)C(=O)Oc1noc2cc(Cl)ccc12,2,1.1,0,-2,·,15
COC(=O)C1=C(c2ccc(F)cc2OCc2ccccc2)C[C@@H]2CC[C@H]1N2C(=O)N1CCC(O)(c2ccc(Cl)cc2)CC1,13,·,·,6,·,·
